# Reference: ChEMBL document CHEMBL4257576, “4-Iminooxazolidin-2-one as a Bioisostere of the Cyanohydrin Moiety: Inhibitors of Enterovirus 71 3C Protease” (J Med Chem, 2018)
# The source made the active and inactive calls. The calls are words filed in the database; no cut-off is given here.
# How the values were obtained:
# [1] = molecular target: Genome polyprotein (Enterovirus A71, UniProt A0A1D8D5K2); assay: Inhibition of EV71 3C protease expressed in Escherichia coli BL21(DE3) using NMA-IEALFQGPPK(DNP)FR as substrate preincubated for 0.5 hrs followed by substrate addition by fluorescence assay
# Genome polyprotein, sequence (A0A1D8D5K2 whole entry): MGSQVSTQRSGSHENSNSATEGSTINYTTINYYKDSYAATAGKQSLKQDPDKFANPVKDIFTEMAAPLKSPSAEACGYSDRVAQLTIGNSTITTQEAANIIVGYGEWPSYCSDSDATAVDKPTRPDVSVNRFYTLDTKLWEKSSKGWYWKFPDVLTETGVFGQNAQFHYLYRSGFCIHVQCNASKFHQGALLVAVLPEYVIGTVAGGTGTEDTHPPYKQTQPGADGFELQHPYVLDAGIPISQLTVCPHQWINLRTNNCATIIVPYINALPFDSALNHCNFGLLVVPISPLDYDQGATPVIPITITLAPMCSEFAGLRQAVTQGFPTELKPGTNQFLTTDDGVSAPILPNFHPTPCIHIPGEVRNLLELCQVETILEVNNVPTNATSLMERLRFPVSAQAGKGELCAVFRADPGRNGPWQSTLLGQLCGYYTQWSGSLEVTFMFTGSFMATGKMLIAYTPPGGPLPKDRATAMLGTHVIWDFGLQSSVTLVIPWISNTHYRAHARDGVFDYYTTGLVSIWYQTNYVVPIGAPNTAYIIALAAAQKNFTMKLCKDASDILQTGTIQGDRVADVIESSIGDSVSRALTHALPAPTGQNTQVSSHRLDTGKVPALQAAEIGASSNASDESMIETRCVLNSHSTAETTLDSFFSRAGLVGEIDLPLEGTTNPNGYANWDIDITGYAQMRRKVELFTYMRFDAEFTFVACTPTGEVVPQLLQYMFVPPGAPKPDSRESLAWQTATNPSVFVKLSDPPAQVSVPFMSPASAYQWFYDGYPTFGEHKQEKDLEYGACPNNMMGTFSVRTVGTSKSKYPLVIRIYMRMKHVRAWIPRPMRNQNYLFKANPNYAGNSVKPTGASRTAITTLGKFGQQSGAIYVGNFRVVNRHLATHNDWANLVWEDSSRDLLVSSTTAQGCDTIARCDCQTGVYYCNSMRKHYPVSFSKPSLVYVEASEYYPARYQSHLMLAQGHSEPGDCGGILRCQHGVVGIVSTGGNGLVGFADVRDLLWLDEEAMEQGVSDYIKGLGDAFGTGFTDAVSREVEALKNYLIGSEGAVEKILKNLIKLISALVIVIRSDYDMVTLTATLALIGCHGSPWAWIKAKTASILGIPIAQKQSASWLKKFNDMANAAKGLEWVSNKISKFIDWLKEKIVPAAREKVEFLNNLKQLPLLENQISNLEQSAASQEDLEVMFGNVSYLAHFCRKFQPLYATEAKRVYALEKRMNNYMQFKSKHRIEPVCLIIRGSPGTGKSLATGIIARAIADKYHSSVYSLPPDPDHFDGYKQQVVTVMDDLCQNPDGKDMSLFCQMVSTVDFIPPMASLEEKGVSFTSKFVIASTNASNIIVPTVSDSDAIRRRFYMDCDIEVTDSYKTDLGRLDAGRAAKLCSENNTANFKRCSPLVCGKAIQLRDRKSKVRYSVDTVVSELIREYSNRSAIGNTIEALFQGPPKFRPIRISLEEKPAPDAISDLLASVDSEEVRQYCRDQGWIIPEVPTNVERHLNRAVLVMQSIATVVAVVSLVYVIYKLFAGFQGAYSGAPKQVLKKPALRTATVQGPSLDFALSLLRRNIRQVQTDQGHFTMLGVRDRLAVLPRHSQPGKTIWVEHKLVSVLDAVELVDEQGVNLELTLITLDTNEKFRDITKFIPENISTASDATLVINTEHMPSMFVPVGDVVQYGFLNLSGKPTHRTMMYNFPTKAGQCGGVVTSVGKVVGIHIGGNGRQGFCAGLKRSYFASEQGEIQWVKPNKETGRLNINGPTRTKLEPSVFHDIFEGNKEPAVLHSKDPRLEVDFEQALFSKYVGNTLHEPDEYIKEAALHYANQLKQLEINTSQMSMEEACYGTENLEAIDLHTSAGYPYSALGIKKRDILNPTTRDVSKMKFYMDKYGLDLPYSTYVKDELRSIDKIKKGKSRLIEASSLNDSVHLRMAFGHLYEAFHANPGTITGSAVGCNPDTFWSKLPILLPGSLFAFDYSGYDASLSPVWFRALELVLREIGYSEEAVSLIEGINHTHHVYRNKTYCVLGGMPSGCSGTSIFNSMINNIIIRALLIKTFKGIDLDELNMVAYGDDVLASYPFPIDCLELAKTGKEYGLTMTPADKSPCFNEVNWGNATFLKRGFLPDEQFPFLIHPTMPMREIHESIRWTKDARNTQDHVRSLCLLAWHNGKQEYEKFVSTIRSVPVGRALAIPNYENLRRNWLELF
# Outline: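 Values reported as Ki (µM), each the mean of three independent experiments with SEM (n=3).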
# [2] = Cytotoxicity in human RD cells assessed as reduction in cell viability incubated for 24 hrs by WST1 assay; format: cell-based
# Outline: (§1)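 Values (EC50, CC50) are the average of three independent experiments, with SEM (n = 3).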
# [3] = system: Enterovirus A71; assay: Antiviral activity against Enterovirus A71 infected in human RD cells receiving pEV71-Luc subgenomic replicon stocks from HEK-293T cells; format: functional, organism-based; conditions: Enterovirus A; outline: as §1
# [4] = Drug metabolism in PBS buffer at pH 7.4; format: physicochemical
# [5] = Half life in ICR (CD-1) mouse plasma by HPLC analysis; format: ADME, cell-free
# Outline: (§2)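 Compound was incubated in human or mouse plasma and its remaining level followed over time to obtain t1/2. Each point is n = 3 with standard deviation bars.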
# [6] = molecular target: Genome polyprotein (Enterovirus A71) (UniProt A0A1D8D5K2); assay: Covalent binding affinity to EV71 3C protease expressed in Escherichia coli BL21(DE3) at 2 mg/ml incubated for 2 to 3 hrs and measured after trypsin digestion by LC-MS/MS analysis
# Genome polyprotein (Enterovirus A71), sequence (A0A1D8D5K2 as listed by the source): as the sequence (A0A1D8D5K2 whole entry) above
# [7] = Drug metabolism in ICR (CD-1) mouse plasma by UPLC/Q-TOF-MS analysis; format: ADME, cell-free
# Outline: (§3)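 Compound was incubated with mouse plasma for 60 min. LC/MS followed loss of the parent peak and appearance of a product peak by retention time, and the product was characterized by tandem MS.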
# [8] = Retention time of compound in ICR (CD-1) mouse plasma by UPLC/Q-TOF-MS analysis; format: ADME, cell-free; outline: as §3
# [9] = Intrinsic clearance in mouse liver microsomes at 1 mg/ml in presence of NADPH regenerating system by HPLC analysis; format: ADME, microsome; conditions: read-out: CLH
# Outline: (§4)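 Human and mouse liver microsomes at 1.0 mg/mL. Compound disappearance was tracked over time to give half-life and intrinsic clearance (Clint, µL/min/mg). Data are the mean of triplicates with SD (n = 3).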
# [10] = Half life in human plasma by HPLC analysis; format: ADME, cell-free; outline: as §2
# [11] = Half life in mouse liver microsomes at 1 mg/ml in presence of NADPH regenerating system by HPLC analysis; format: ADME, microsome; outline: as §4
# [12] = Intrinsic clearance in human liver microsomes at 1 mg/ml in presence of NADPH regenerating system by HPLC analysis; format: ADME, microsome; conditions: read-out: CLH; outline: as §4
# [13] = Half life in human liver microsomes at 1 mg/ml in presence of NADPH regenerating system by HPLC analysis; format: ADME, microsome; outline: as §4
# [14] = system: Mus musculus; assay: AUC (0 to t) in ICR (CD-1) mouse at 20 mg/kg, iv administered as single dose by LC-MS analysis; format: ADME, organism-based; conditions: in vivo
# Outline: (§5)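 Male mice got a single 20 mg/kg dose, either IV or oral (PO), with separate groups for each route. Plasma concentration–time profiles were followed, and parameters were taken from mean ± SD curves (n = 3).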
# [15] = Tmax in ICR (CD-1) mouse at 20 mg/kg, po administered as single dose by LC-MS analysis; format: ADME, organism-based; conditions: in vivo; outline: as §5
# [16] = system: Mus musculus; assay: AUC (0 to t) in ICR (CD-1) mouse at 20 mg/kg, po administered as single dose by LC-MS analysis; format: ADME, organism-based; conditions: in vivo; outline: as §5
# [17] = system: Mus musculus; assay: Cmax in ICR (CD-1) mouse at 20 mg/kg, iv administered as single dose by LC-MS analysis; format: ADME, organism-based; parameters: dose 20 mg/kg, route intravenous; conditions: in vivo; outline: as §5
# [18] = Half life in ICR (CD-1) mouse at 20 mg/kg, iv administered as single dose by LC-MS analysis; format: ADME, organism-based; conditions: in vivo; outline: as §5
# [19] = Half life in ICR (CD-1) mouse at 20 mg/kg, po administered as single dose by LC-MS analysis; format: ADME, organism-based; conditions: in vivo; outline: as §5
# [20] = system: Mus musculus; assay: Cmax in ICR (CD-1) mouse at 20 mg/kg, po administered as single dose by LC-MS analysis; format: ADME, organism-based; parameters: dose 20 mg/kg, route oral; conditions: in vivo; outline: as §5
# [21] = Tmax in ICR (CD-1) mouse at 20 mg/kg, iv administered as single dose by LC-MS analysis; format: ADME, organism-based; conditions: in vivo; outline: as §5
Compound,Ki [1] [nM],CC50 at 24 h [2] [nM],EC50 [3] [nM],further results
Cc1cc(C(=O)N[C@@H](Cc2ccc(F)cc2)C(=O)N[C@@H](C[C@@H]2CCCNC2=O)[C@H](C#N)OC(=O)C2CC2)no1,560,> 100000,4930,
CCN(C)C(=O)O[C@@H](C#N)[C@H](C[C@@H]1CCCNC1=O)NC(=O)[C@H](Cc1ccc(F)cc1)NC(=O)c1cc(C)on1,,> 100000,> 100000,Drug metabolism [4]: Metabolite_Notdetected; half-life [5]: > 120 min
Cc1cc(C(=O)N[C@@H](Cc2ccc(F)cc2)C(=O)N[C@@H](C[C@@H]2CCCNC2=O)[C@H]2OC(=O)N(C3CC3)C2=N)no1,1710,> 100000,8810,
Cc1cc(C(=O)N[C@@H](Cc2ccc(F)cc2)C(=O)N[C@@H](C[C@@H]2CCCNC2=O)[C@@H]2OC(=O)N(C(C)C)C2=N)no1,61,> 100000,510,
Cc1cc(C(=O)N[C@@H](Cc2ccc(F)cc2)C(=O)N[C@@H](C[C@@H]2CCCNC2=O)[C@H](C#N)OC(=O)N2CCOCC2)no1,,> 100000,> 100000,Drug metabolism [4]: Metabolite_Notdetected; half-life [5]: > 120 min
CCOC(=O)/C=C/[C@H](C[C@@H]1CCNC1=O)NC(=O)[C@@H](CC(=O)[C@@H](NC(=O)c1cc(C)on1)C(C)C)Cc1ccc(F)cc1,,,,Activity [6]: Active
CCCCN1C(=N)[C@@H]([C@H](C[C@@H]2CCCNC2=O)NC(=O)[C@H](Cc2ccc(F)cc2)NC(=O)c2cc(C)on2)OC1=O,2540,> 100000,12700,
Cc1cc(C(=O)N[C@@H](Cc2ccc(F)cc2)C(=O)N[C@@H](C[C@@H]2CCCNC2=O)[C@@H]2OC(=O)N(C)C2=N)no1,210,> 100000,1030,
CCNC(=O)O[C@H](C#N)[C@H](C[C@@H]1CCCNC1=O)NC(=O)[C@H](Cc1ccc(F)cc1)NC(=O)c1cc(C)on1,190,> 100000,3580,
Cc1cc(C(=O)N[C@@H](Cc2ccc(F)cc2)C(=O)N[C@@H](C[C@@H]2CCCNC2=O)[C@H](C#N)OC(=O)NC(C)C)no1,36,> 100000,650,Drug metabolism [4]: Metabolite_Detected; Drug metabolism [7]: Metabolite_Detected; Retention_time [8]: 6.41 min; half-life [5]: 31 min
CCCN1C(=N)[C@H]([C@H](C[C@@H]2CCCNC2=O)NC(=O)[C@H](Cc2ccc(F)cc2)NC(=O)c2cc(C)on2)OC1=O,2600,> 100000,12700,
CCNC(=O)O[C@@H](C#N)[C@H](C[C@@H]1CCCNC1=O)NC(=O)[C@H](Cc1ccc(F)cc1)NC(=O)c1cc(C)on1,51,> 100000,750,
CNC(=O)O[C@@H](C#N)[C@H](C[C@@H]1CCCNC1=O)NC(=O)[C@H](Cc1ccc(F)cc1)NC(=O)c1cc(C)on1,71,> 100000,620,
CCCNC(=O)O[C@H](C#N)[C@H](C[C@@H]1CCCNC1=O)NC(=O)[C@H](Cc1ccc(F)cc1)NC(=O)c1cc(C)on1,183,> 100000,2210,
Cc1cc(C(=O)N[C@@H](Cc2ccc(F)cc2)C(=O)N[C@@H](C[C@@H]2CCCNC2=O)[C@@H](O)C#N)no1,4,> 100000,88,microsomal CLint [9]: 116 µL/min/mg; Activity [6]: inactive; half-life [10]: 11 min; half-life [11]: 6 min; half-life [5]: 7 min; microsomal CLint [12]: 87 µL/min/mg; half-life [13]: 8 min
CNC(=O)O[C@H](C#N)[C@H](C[C@@H]1CCCNC1=O)NC(=O)[C@H](Cc1ccc(F)cc1)NC(=O)c1cc(C)on1,46,> 100000,1000,

Compound,Ki [1] [nM],CC50 at 24 h [2] [nM],EC50 [3] [nM],further results
CC(=O)O[C@@H](C#N)[C@H](C[C@@H]1CCCNC1=O)NC(=O)[C@H](Cc1ccc(F)cc1)NC(=O)c1cc(C)on1,64,> 100000,67,half-life [10]: 50 min; half-life [5]: 42 min; half-life [13]: 64 min
CCCNC(=O)O[C@@H](C#N)[C@H](C[C@@H]1CCCNC1=O)NC(=O)[C@H](Cc1ccc(F)cc1)NC(=O)c1cc(C)on1,85,> 100000,160,Drug metabolism [4]: Metabolite_Detected; Drug metabolism [7]: Metabolite_Detected; half-life [5]: 12 min
Cc1cc(C(=O)N[C@@H](Cc2ccc(F)cc2)C(=O)N[C@@H](C[C@@H]2CCCNC2=O)[C@H](C#N)OC(=O)N(C)C)no1,,> 100000,70400,
CCCCNC(=O)O[C@H](C#N)[C@H](C[C@@H]1CCCNC1=O)NC(=O)[C@H](Cc1ccc(F)cc1)NC(=O)c1cc(C)on1,4780,> 100000,8460,
CCN1C(=N)[C@@H]([C@H](C[C@@H]2CCCNC2=O)NC(=O)[C@H](Cc2ccc(F)cc2)NC(=O)c2cc(C)on2)OC1=O,220,> 100000,4370,
Cc1cc(C(=O)N[C@@H](Cc2ccc(F)cc2)C(=O)N[C@@H](C[C@@H]2CCCNC2=O)[C@H](C#N)OC(=O)C(C)C)no1,240,> 100000,2610,
CCCN1C(=N)[C@@H]([C@H](C[C@@H]2CCCNC2=O)NC(=O)[C@H](Cc2ccc(F)cc2)NC(=O)c2cc(C)on2)OC1=O,83,> 100000,210,microsomal CLint [9]: 20 µL/min/mg; AUCt [14]: 2340 ng·h/mL; Tmax [15]: 15 min; Activity [6]: inactive; half-life [10]: > 120 min; AUCt [16]: 7.9 mg·min/mL; Cmax [17]: 8200 ng/mL; half-life [18]: 51 min; half-life [11]: 35 min; half-life [19]: 60 min; Cmax [20]: 150 ng/mL; half-life [5]: > 120 min; microsomal CLint [12]: 17 µL/min/mg; Tmax [21]: 5 min; half-life [13]: 40 min
CCN1C(=N)[C@H]([C@H](C[C@@H]2CCCNC2=O)NC(=O)[C@H](Cc2ccc(F)cc2)NC(=O)c2cc(C)on2)OC1=O,3530,> 100000,17200,
Cc1cc(C(=O)N[C@@H](Cc2ccc(F)cc2)C(=O)N[C@@H](C[C@@H]2CCCNC2=O)[C@@H](C#N)OC(=O)NC2CC2)no1,6210,> 100000,12800,
Cc1cc(C(=O)N[C@@H](Cc2ccc(F)cc2)C(=O)N[C@@H](C[C@@H]2CCCNC2=O)[C@H](C#N)OC(=O)NC2CC2)no1,1280,> 100000,5110,
Cc1cc(C(=O)N[C@@H](Cc2ccc(F)cc2)C(=O)N[C@@H](C[C@@H]2CCCNC2=O)[C@H]2OC(=O)N(C(C)C)C2=N)no1,33,> 100000,100,microsomal CLint [9]: 9 µL/min/mg; half-life [10]: > 120 min; half-life [11]: 74 min; half-life [5]: > 120 min; microsomal CLint [12]: 9 µL/min/mg; half-life [13]: 76 min
Cc1cc(C(=O)N[C@@H](Cc2ccc(F)cc2)C(=O)N[C@@H](C[C@@H]2CCCNC2=O)[C@H](C#N)OC(=O)Nc2ccccc2)no1,,> 100000,13200,
Cc1cc(C(=O)N[C@@H](Cc2ccc(F)cc2)C(=O)N[C@@H](C[C@@H]2CCCNC2=O)[C@H]2OC(=O)N(C)C2=N)no1,280,> 100000,3970,
Cc1cc(C(=O)N[C@@H](Cc2ccc(F)cc2)C(=O)N[C@@H](C[C@@H]2CCCNC2=O)[C@@H](C#N)OC(=O)NC(C)C)no1,93,> 100000,1730,
CCCCNC(=O)O[C@@H](C#N)[C@H](C[C@@H]1CCCNC1=O)NC(=O)[C@H](Cc1ccc(F)cc1)NC(=O)c1cc(C)on1,450,> 100000,690,
